These results are taken from article PMC8324087 (Angewandte Chemie (International ed. in English), 2021).

The IC50 is the concentration needed to halve the response being measured. By Cmax is commonly meant the peak of the concentration-time curve. What is called Tmax is the time at which the peak concentration occurs. The term Vss denotes the apparent volume that relates the amount in the body to the concentration in plasma or blood. One may read the DC50 as the concentration at which degradation of the target reaches its halfway point.

For data set [1], the target named is T1, FGFR2 (Homo sapiens, UniProt P21802). In words: Immunoblot analysis of FGFR2 degradation in KATO III cells. It counts as cell-based. Summed up:
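FGFR2-amplified KATO III cells exposed to test compound at 1 µM for 24h, across a concentration series for 6h, over a time course, or for 4h beside a negative-control analogue. For rescue, cells were pretreated 2h with BGJ398, a VHL ligand, bortezomib or MLN4924, then given test compound for 4h. Full-length FGFR2 was detected by immunoblot.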
A general note: A western blot detects proteins with antibodies after separation by electrophoresis.
Target sequence in this assay (P21802 430-767 limits assumed): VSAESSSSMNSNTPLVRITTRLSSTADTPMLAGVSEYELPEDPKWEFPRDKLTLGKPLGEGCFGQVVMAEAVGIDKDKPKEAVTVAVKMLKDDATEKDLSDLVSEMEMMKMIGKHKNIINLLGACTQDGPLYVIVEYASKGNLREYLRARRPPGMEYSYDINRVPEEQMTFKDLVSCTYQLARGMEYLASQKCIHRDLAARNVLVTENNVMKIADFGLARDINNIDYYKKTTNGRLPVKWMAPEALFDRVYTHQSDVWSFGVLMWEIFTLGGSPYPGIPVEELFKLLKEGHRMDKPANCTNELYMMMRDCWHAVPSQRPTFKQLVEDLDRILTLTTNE

For data set [2], the target named is T1, FGFR2. Put plainly: Z'-LYTE kinase assay. The data set is classed as biochemical.
Target sequence in this assay (P21802 22-821): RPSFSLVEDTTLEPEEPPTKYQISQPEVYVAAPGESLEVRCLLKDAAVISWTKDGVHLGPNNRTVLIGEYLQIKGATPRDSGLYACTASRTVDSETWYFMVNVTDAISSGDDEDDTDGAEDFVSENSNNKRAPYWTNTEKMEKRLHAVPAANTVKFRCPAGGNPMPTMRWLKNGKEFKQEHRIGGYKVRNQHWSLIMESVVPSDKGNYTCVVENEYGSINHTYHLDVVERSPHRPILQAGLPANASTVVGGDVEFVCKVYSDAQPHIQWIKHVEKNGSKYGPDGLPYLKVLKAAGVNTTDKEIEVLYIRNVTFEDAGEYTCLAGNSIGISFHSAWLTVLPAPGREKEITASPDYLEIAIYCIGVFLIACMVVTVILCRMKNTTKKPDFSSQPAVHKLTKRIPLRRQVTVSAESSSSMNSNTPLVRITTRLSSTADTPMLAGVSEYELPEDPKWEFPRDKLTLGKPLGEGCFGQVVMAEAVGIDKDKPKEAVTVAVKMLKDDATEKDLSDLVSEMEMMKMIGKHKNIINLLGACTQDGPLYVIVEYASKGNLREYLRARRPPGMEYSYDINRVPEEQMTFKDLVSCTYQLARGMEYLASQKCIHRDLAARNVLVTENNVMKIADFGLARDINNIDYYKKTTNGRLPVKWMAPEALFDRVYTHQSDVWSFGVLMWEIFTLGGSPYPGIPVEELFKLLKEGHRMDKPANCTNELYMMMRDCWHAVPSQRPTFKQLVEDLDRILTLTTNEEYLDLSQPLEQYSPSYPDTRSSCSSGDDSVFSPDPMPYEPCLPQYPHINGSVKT
Data set [3] concerns the target FGFR3 (Homo sapiens, UniProt P22607). In words: Immunoblot analysis of FGFR3 in JHH7 cells. The data set is classed as cell-based. Conditions: 16h.
The subject of data set [4] is Kelly cells. Put plainly: Quantitative mass spectrometry-based proteomics in Kelly cells. It counts as cell-based. To be noted: 5h treatment, 1 µM. Summed up:
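Kelly cells, which express both FGFR1 and FGFR2, given test compound at 1 µM for 5h. Quantitative mass spectrometry-based proteomics gave relative abundance of proteins across the proteome.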

Data set [5] deals with CCLP-FP cells. Put plainly: CellTiter-Glo anti-proliferation, CCLP-FP cells. The data set is classed as cell-based. To be noted: read-out: anti-proliferative IC50, engineered FGFR2 fusion CCLP-FP cells, 3d. Summed up: (§1)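 Cell viability read by CellTiter-Glo after test compound exposure: 3d for CCLP-FP (CCLP-1 with ectopic FGFR2-PHGDH fusion) and CCLP1 (FGFR1 overexpression), 10d for ICC13–7 (endogenous FGFR2-OPTN fusion); anti-proliferative IC50 derived; mean ± SEM, n = 3.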
In general terms: Cellular ATP, detected with luciferase, serves as a proxy for viable cell number.

Data set [6] relates to all FGFR isoforms. Put plainly: Biochemical inhibition of FGFR isoforms. To be noted: Table S1. Summed up: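 FGFR isoform IC50s measured by Z'-LYTE kinase assay, run as an outsourced service.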
Data set [7] has as its system CCLP1 cells. In words: CellTiter-Glo anti-proliferation, CCLP1 cells. The data set is classed as cell-based. To be noted: read-out: anti-proliferative IC50, FGFR1 overexpressing CCLP1 cells, 3d. Summed up: as §1
The subject of data set [8] is phosphorylation of FRS2 or ERK. Put plainly: Immunoblot of downstream FGFR2 signaling. The data set is classed as cell-based. Conditions: CCLP1-FP cells, 50 nM, 4 or 8 hours. Summed up:
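CCLP1 cells ectopically expressing the FGFR2-PHGDH fusion were exposed to test compound at 50 nM for 4 or 8 hours. Lysates were immunoblotted for the fusion protein and for signaling markers.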

Data set [9] can be described thus: Pharmacokinetics study in mice. It counts as in vivo. Summed up:
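Mice received a single dose of test compound by intravenous injection (1 mg/kg), intraperitoneal injection (3 mg/kg) or oral administration (10 mg/kg) for pharmacokinetic profiling.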

Data set [10] addresses FGFR4 (Homo sapiens, UniProt P22455). In words: Immunoblot analysis of FGFR4 in JHH7 cells. It counts as cell-based. To be noted: 16h.
The target of data set [11] is FGFR2-PHGDH (Homo sapiens, UniProt O43175+P21802). Put plainly: In vivo pharmacodynamics, CCLP1-FGFR2-PHGDH xenograft model. Conditions: 20 or 40 mg/kg, IP QD for 6d; tumors isolated 4h after last dose. Also on record: species or system mice. Summed up:
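Mice bearing CCLP1-FGFR2-PHGDH xenografts began dosing once tumours reached ~200 mm3. Test compound was given at 20 or 40 mg/kg IP once daily for 6 d to assess in vivo degradation and signaling.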

Data set [12] relates to ICC13–7 cells. In words: CellTiter-Glo anti-proliferation, ICC13–7 cells. The data set is classed as cell-based. Conditions: read-out: anti-proliferative IC50, FGFR2 fusion-positive ICC13–7 cells, 10d. Summed up: as §1
Data set [13] has as its target FGFR1 (Homo sapiens, UniProt P11362). Put plainly: Immunoblot analysis of FGFR1 degradation in CCLP1 cells. The data set is classed as cell-based.
The target of data set [14] is FGFR2-OPTN fusion (Homo sapiens, UniProt P21802+Q96CV9). Put plainly: Immunoblot analysis of FGFR2-OPTN fusion in ICC13–7 cells. It counts as cell-based. To be noted: 100 nM and 1 µM, 24h. Summed up:
(§2)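 Immunoblot for FGFR2 fusion protein after 24 h exposure to test compound. FGFR2-PHGDH fusion is ectopically expressed in CCLP-1 cells (CCLP-1-FP); FGFR2-OPTN is endogenous in ICC13–7 cells. Both fusions carry nearly the full FGFR2 coding sequence (extracellular, transmembrane and kinase domains) fused in-frame to dimerization-domain partners.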

For data set [15], the target named is FGFR2-PHGDH fusion (Homo sapiens, UniProt O43175+P21802). Put plainly: Immunoblot analysis of FGFR2-PHGDH fusion in CCLP-1-FP cells. It counts as cell-based. Conditions: 100 nM and 1 µM, 24h. Summed up:
as §2

Where [16] appears, read: read-out: FGFR2 IC50, BGJ398-VHL based degraders.

Like-named read-outs stand apart in the source and are kept apart here.

Sequence of FGFR1 (P11362 22-822): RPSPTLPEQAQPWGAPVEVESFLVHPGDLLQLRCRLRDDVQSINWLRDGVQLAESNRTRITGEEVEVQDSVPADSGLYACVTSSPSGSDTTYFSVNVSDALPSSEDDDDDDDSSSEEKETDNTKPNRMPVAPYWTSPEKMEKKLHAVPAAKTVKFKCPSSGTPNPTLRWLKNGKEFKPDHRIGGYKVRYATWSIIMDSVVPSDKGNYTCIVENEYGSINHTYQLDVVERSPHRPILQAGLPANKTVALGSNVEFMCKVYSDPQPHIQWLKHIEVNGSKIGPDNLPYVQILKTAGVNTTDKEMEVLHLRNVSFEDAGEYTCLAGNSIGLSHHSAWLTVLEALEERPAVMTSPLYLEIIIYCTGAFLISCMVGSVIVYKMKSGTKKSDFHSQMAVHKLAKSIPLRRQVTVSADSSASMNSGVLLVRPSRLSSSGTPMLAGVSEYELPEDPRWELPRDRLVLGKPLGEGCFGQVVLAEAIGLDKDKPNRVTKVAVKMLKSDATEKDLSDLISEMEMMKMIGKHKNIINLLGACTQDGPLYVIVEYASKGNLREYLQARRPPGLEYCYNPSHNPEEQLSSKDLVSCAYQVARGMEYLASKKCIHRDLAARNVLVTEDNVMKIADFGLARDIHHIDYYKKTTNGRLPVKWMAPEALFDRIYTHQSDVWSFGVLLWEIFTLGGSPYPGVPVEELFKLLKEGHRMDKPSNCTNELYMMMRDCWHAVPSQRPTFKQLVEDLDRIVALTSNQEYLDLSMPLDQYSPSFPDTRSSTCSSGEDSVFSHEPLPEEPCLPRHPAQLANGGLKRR
Sequence of FGFR2-PHGDH (P21802 458-767 limits assumed, one chain of several): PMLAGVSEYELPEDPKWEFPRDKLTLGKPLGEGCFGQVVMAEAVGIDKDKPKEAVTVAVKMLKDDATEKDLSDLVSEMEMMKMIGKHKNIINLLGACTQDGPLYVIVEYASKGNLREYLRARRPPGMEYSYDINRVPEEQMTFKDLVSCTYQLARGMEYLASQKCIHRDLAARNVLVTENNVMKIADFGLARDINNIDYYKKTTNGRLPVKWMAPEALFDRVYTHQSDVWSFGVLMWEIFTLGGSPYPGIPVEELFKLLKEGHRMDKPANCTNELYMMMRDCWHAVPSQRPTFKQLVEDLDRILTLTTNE
Sequence of FGFR3 (P22607 23-806): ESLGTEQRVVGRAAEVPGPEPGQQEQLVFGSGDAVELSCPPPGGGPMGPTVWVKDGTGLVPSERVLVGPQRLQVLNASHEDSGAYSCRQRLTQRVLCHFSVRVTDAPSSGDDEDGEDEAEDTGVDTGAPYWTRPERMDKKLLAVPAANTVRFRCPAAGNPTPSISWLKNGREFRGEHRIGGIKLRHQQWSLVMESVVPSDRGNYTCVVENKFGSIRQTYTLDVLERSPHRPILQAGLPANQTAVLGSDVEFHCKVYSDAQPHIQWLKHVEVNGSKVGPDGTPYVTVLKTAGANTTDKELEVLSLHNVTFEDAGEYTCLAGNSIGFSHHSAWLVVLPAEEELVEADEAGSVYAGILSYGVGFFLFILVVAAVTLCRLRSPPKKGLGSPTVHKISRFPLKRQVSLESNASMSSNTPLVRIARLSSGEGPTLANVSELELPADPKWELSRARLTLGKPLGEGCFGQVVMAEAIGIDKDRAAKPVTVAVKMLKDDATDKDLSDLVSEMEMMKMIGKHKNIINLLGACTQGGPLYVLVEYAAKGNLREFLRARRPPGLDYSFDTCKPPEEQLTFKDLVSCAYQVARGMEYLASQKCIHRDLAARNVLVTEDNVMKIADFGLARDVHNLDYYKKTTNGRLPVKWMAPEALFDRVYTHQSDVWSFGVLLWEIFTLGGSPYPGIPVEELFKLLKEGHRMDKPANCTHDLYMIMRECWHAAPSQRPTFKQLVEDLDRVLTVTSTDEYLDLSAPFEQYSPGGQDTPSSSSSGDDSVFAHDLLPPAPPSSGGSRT
Sequence of FGFR4 (P22455 22-802): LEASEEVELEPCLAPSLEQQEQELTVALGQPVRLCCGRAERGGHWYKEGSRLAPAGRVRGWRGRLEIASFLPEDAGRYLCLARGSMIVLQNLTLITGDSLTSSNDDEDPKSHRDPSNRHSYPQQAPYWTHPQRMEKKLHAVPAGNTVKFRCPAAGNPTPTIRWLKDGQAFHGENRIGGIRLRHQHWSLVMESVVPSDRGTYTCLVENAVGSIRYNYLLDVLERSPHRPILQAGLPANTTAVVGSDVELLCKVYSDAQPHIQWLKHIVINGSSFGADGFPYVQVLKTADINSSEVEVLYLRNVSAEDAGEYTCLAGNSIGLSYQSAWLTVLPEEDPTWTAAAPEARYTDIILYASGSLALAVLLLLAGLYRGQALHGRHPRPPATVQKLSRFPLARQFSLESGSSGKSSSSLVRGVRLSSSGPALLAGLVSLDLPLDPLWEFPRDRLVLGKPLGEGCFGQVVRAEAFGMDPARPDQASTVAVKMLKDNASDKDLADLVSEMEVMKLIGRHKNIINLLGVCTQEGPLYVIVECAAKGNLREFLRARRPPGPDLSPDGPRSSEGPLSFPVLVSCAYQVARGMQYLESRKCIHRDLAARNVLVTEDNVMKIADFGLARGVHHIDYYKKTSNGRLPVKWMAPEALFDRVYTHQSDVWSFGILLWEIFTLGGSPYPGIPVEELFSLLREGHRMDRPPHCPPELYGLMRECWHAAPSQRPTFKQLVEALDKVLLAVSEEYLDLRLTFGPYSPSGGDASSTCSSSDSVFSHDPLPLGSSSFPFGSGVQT
Sequence of FGFR2-OPTN fusion (P21802 431-767 limits assumed, one chain of several): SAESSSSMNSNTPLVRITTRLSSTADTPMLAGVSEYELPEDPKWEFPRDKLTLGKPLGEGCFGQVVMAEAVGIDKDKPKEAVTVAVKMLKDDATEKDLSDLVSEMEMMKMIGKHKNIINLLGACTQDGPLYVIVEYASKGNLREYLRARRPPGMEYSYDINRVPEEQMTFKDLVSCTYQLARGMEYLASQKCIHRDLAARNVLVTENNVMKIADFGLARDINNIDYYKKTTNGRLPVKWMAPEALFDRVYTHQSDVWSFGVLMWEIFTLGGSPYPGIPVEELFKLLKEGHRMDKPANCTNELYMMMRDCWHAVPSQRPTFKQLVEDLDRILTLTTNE
Sequence of FGFR2-PHGDH fusion (P21802 431-767 limits assumed, one chain of several): as above

On to `CCN1CCN(c2ccc(Nc3cc(N(C)C(=O)Nc4c(Cl)c(OC)cc(OC)c4Cl)ncn3)cc2)CC1` [BGJ398, reference compound], for which the “Rescue of DGY-09-192 induced FGFR2 degradation by pretreatment” value in [1] (2h pretreatment then DGY-09-192 for 4h) is on record as “rescued FGFR2 degradation”.

As for `COc1cc(OC)c(Cl)c(NC(=O)N(C)c2cc(Nc3ccc(N4CCN(CC(=O)NCCCCCOc5cccc6c5C(=O)N(C5CCC(=O)NC5=O)C6=O)CC4)cc3)ncn2)c1Cl` (stereo not drawn) [DGY-09-073], in data set [2] (read-out: FGFR2 IC50, BGJ398-IMiDs based degraders), the IC50 came out at 33 nM.

On to `COc1cc(OC)c(Cl)c(NC(=O)N(C)c2cc(Nc3ccc(N4CCN(CC(=O)N[C@H](C(=O)N5C[C@H](O)C[C@H]5C(=O)N[C@@H](C)c5ccc(-c6scnc6C)cc5)C(C)(C)C)CC4)cc3)ncn2)c1Cl` [DGY-09-192], for which, in data set [3], the “Effect on FGFR3 protein levels” value is “minimal effects”. Further, the Proteome-wide degradation selectivity result in data set [4] is “high selectivity for FGFR1 and FGFR2 with PDE6D as an off-target”. The IC50 in [5] stood at 8 nM. For the same compound, in [6], the “Inhibition of FGFR isoforms” value is on record as “equally potent inhibitor for all FGFR isoforms”. Besides, the IC50 in [7] is 17 nM. Moreover, the “Suppression of downstream FGFR2 signaling (phosphorylation of FRS2 or ERK)” value in [8] is on record as “durably suppressed”. In data set [9] (ip 3 mg/kg), this compound registered an AUClast of 7.33 µM·h, a CL of 6.84 mL/min/kg, a Cmax of 1490 nM and a T1/2 of 4.25 h. Further, the Tmax in [9] (ip 3 mg/kg) is on record as 1.33 h. In data set [9] (iv 1 mg/kg), this compound came in with an AUClast of 2.94 µM·h, a CL of 5.58 mL/min/kg, a Cmax of 1600 nM and a T1/2 of 5.45 h. Besides, in data set [9] (iv 1 mg/kg), the Tmax worked out at 0.08 h and the Vss is recorded as 1.41 L/kg. Besides, the “oral bioavailability” value in [9] (oral 10 mg/kg) is recorded as “negligible”. In addition, in data set [9] (po 10 mg/kg), the AUClast was 0.07 µM·h, the CL is reported as 1550.77 mL/min/kg, the concentration peaked (Cmax) at 10 nM and the Fpo was found to be 0.2. Moreover, in data set [9] (po 10 mg/kg), the T1/2 is recorded as 5.10 h and the Tmax amounted to 1.67 h. Moreover, in [9] (via IV and IP administration), the “clearance” value was “low clearance” and the “half-life (T1/2)” value turned out to be 5 h. In addition, the “Effect on FGFR4 protein levels” value in [10] is reported as “minimal effects”. In data set [11], the “FGFR2-PHGDH protein levels in tumor” value is “reduction”; the “phosphorylation of downstream markers FRS2 and ERK1/2 in tumor” value was “reduction”. The IC50 in data set [12] was 40 nM. Moreover, the “Dmax of FGFR1 degradation” value in data set [13] (16h) is on record as 85%. Moreover, in data set [13] (read-out: DC50 of FGFR1 degradation, 16h), the DC50 was 4.35 nM. For the same compound, the “Degradation of FGFR2-OPTN fusion protein” value in data set [14] is recorded as “dose-dependent degradation”. For the same compound, in data set [15], the “Degradation of FGFR2-PHGDH fusion protein” value is “dose-dependent degradation”. The IC50 in [2] (setting [16]) turned out to be 34 nM. The “Concentration at which hook effect is observed” value in [1] (6h dose titration) was “above 5 µM”. The “Dmax of FGFR2 degradation” value in [1] (6h treatment) was 74%. The “Degradation of full length FGFR2 protein” value in data set [1] (24h treatment at 1 µM) is “most potent degradation”. In [1] (time course), the “Time to significant FGFR2 degradation” value was at most 4 h.

Turning to `COc1cc(OC)c(Cl)c(NC(=O)N(C)c2cc(Nc3ccc(N4CCN(CC(=O)NCCCCCSC(C)(C)C(NC(C)=O)C(=O)N5CC(O)CC5C(=O)NC(C)c5ccc(-c6scnc6C)cc5)CC4)cc3)ncn2)c1Cl` (stereo not drawn) [DGY-11-122], the IC50 in [2] (setting [16]) was 43 nM.

Turning to `COc1cc(OC)c(Cl)c(NC(=O)N(C)c2cc(Nc3ccc(N4CCN(CC(=O)NCCCCCOc5cc(-c6scnc6C)ccc5[C@H](C)NC(=O)[C@@H]5C[C@@H](O)CN5C(=O)[C@@H](NC(C)=O)C(C)(C)C)CC4)cc3)ncn2)c1Cl` [DGY-11-123], the IC50 in [2] (setting [16]) amounted to 59 nM.

For the compound `COc1cc(OC)c(Cl)c(NC(=O)N(C)c2cc(Nc3ccc(N4CCN(CC(=O)NCCC(=O)N[C@H](C(=O)N5C[C@H](O)C[C@H]5C(=O)N[C@@H](C)c5ccc(-c6scnc6C)cc5)C(C)(C)C)CC4)cc3)ncn2)c1Cl` [NJH-05-043], the IC50 in [2] (setting [16]) amounted to 30 nM.

Regarding `COc1cc(OC)c(Cl)c(NC(=O)N(C)c2cc(Nc3ccc(N4CCN(C(=O)NCCOCCC(=O)NC(C(=O)N5CC(O)CC5C(=O)NC(C)c5ccc(-c6scnc6C)cc5)C(C)(C)C)CC4)cc3)ncn2)c1Cl` (stereo not drawn) [NJH-05-044], the IC50 in data set [2] (setting [16]) was found to be 33 nM.

For the compound `COc1cc(OC)c(Cl)c(NC(=O)N(C)c2cc(Nc3ccc(N4CCN(CCCCCC(=O)N[C@H](C(=O)N5C[C@H](O)C[C@H]5C(=O)N[C@@H](C)c5ccc(-c6scnc6C)cc5)C(C)(C)C)CC4)cc3)ncn2)c1Cl` [NJH-05-123], the IC50 in data set [2] (setting [16]) amounted to 16 nM.

On to `COc1cc(OC)c(Cl)c(NC(=O)N(C)c2cc(Nc3ccc(N4CCN(CCCC(=O)N[C@H](C(=O)N5C[C@H](O)C[C@H]5C(=O)N[C@@H](C)c5ccc(-c6scnc6C)cc5)C(C)(C)C)CC4)cc3)ncn2)c1Cl` [NJH-05–132], for which, in [2] (setting [16]), the IC50 is 10 nM.

Take `COc1cc(OC)c(Cl)c(NC(=O)N(C)c2cc(Nc3ccc(N4CCN(CCC(=O)N[C@H](C(=O)N5C[C@H](O)C[C@H]5C(=O)N[C@@H](C)c5ccc(-c6scnc6C)cc5)C(C)(C)C)CC4)cc3)ncn2)c1Cl` [NJH-05–166]: the IC50 in [2] (setting [16]) stood at 30 nM.
